# Active and inactive are the calls of the source. The rule behind the calls is not given here.
# Columns and labels:
# RAW264.7 [1] = test: Inhibition of LPS-induced nitric oxide production in mouse RAW264.7 cells; format: functional, cell-based
# Method in brief: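 RAW264.7 macrophages were plated at 1 × 10⁵ cells/well and cultured overnight. Cells were exposed to 10 ng/mL LPS with graded compound concentrations for 20 h at 37 °C, 5% CO₂, in phenol red-free RPMI1640 containing 1% heat-inactivated FBS. Supernatant nitrite was read fluorometrically with DAN followed by NaOH (ex 355/em 460 nm). IC50 is the concentration halving NO versus control; mean ± SD of two or three experiments.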
# RAW264.7 [2] = test: Inhibition of LPS-induced TNFalpha production in mouse RAW264.7 cells by ELISA; format: functional, cell-based
# Method in brief: (§1)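 RAW264.7 cells (grown in RPMI1640 with 10% heat-inactivated FBS) were seeded at 1 × 10⁵ cells/well and left overnight. They were then stimulated with 10 ng/mL LPS (E. coli O111:B4) plus a range of compound concentrations for 20 h at 37 °C in phenol red-free RPMI1640 with 1% FBS. TNF-α and IL-6 in the supernatant were measured by ELISA.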
# RAW264.7 [3] = test: Inhibition of LPS-induced IL6 production in mouse RAW264.7 cells by ELISA; format: functional, cell-based; method in brief: as §1
# Mus musculus [4] = test: Suppression of serum TNF-alpha level in LPS-challenged BALB/c mouse endotoxin shock model at 0.1 to 3 mg/kg, iv; format: functional, organism-based
# Method in brief: (§2)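 Female BALB/c mice (6-week-old) received compound iv at 0.1–3 mg/kg in 10% glucuronylglucosyl-β-cyclodextrin, 1 h before LPS 7 mg/kg ip. Serum was collected at 1 h for TNF-α, 2 h for IL-6 and 6 h for IL-1β, then assayed by ELISA. n = 8 mice; means ± SE; one-tailed Williams or Shirley-Williams test versus vehicle.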
# Mus musculus [5] = test: Suppression of serum IL6 level in LPS-challenged BALB/c mouse endotoxin shock model at 0.1 to 3 mg/kg, iv; format: functional, organism-based; method in brief: as §2
# Mus musculus [6] = test: Survival of LPS-challenged BALB/c mouse endotoxin shock model at 3 mg/kg, iv; format: functional, organism-based; parameters: dose 3 mg/kg
# Method in brief: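 Female BALB/c mice (6-week-old, acclimated at least 1 week) were given compound iv in 10% glucuronylglucosyl-β-cyclodextrin 1 h before a lethal LPS challenge (7 mg/kg ip). Survival was recorded for 7 days, with 10 mice per group. Survival was analysed by Tarone's test with a closed step-down method versus vehicle.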
# Mus musculus [7] = test: Suppression of serum IL1-beta level in LPS-challenged BALB/c mouse endotoxin shock model at 0.1 to 3 mg/kg, iv; format: functional, organism-based; method in brief: as §2
# Mus musculus [8] = test: Survival of LPS-challenged intravenously dosed BALB/c mouse endotoxin shock model; format: functional; conditions: iv
# Method in brief: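 Female BALB/c mice (6-week-old, 15-21 g), acclimated at least one week. Compound dissolved in 10% (w/v) glucuronylglucosyl-β-cyclodextrin sodium salt, given iv at 0.3-3 mg/kg 1 h before lethal LPS (E. coli O111:B4, 7 mg/kg ip, in saline). Survival recorded for 7 days; 10 mice per group; Tarone's test with simple closed step-down method vs vehicle; ED50 as minimum effective dose.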
# Mus musculus [9] = test: Suppression of serum nitric oxide level in LPS-challenged BALB/c mouse endotoxin shock model at 0.1 to 3 mg/kg, iv; format: functional, organism-based
# Method in brief: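 Female BALB/c mice were dosed iv at 0.1–3 mg/kg (10% glucuronylglucosyl-β-cyclodextrin vehicle) 1 h before LPS 7 mg/kg ip. Serum was taken at 6 h. Nitrate was reduced to nitrite with Aspergillus nitrate reductase and β-NADPH for 20 min, then read with DAN/HCl and NaOH fluorescence (ex 355/em 460 nm) against a sodium nitrite standard curve. n = 8 mice; means ± SE.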
smiles,measurement,setting,value
CCOC(=O)C1=C(S(=O)(=O)Nc2ccc(F)cc2)CCCC1,IC50,RAW264.7 [1],1400 nM
CCOC(=O)C1=CCCCC1S(=O)(=O)Nc1nncs1 (stereo unspecified),IC50,RAW264.7 [1],> 10000 nM
CCOC(=O)C1=CCCCC1S(=O)(=O)Nc1ccc(Cl)cc1Cl (stereo unspecified),IC50,RAW264.7 [1],20 nM
CCOC(=O)C1=CCCCC1S(=O)(=O)Nc1nccs1 (stereo unspecified),IC50,RAW264.7 [1],> 10000 nM
COC(=O)C1=CCCCC1S(=O)(=O)Nc1ccc(F)cc1F (stereo unspecified),IC50,RAW264.7 [1],57 nM
CCOC(=O)C1=C(S(=O)(=O)Nc2ccccc2)CCCC1,IC50,RAW264.7 [1],> 8200 nM
CCOC(=O)C1=CCCCC1S(=O)(=O)Nc1ccc(F)cc1 (stereo unspecified),IC50,RAW264.7 [1],110 nM
CCOC(=O)C1=CCCCC1S(=O)(=O)Nc1ccc(Cl)cc1 (stereo unspecified),IC50,RAW264.7 [1],400 nM
C/C=C(\C(=O)OCC)C(CCC)S(=O)(=O)Nc1ccc(F)cc1Cl (stereo unspecified),IC50,RAW264.7 [1],2600 nM
CCOC(=O)C1=CCCCC1S(=O)(=O)N(C)c1ccc(Cl)cc1F (stereo unspecified),IC50,RAW264.7 [1],230 nM
CCOC(=O)c1ccccc1S(=O)(=O)Nc1ccc(F)cc1Cl,IC50,RAW264.7 [1],> 10000 nM
CC(C)COC(=O)C1=CCCCC1S(=O)(=O)Nc1ccc(F)cc1F (stereo unspecified),IC50,RAW264.7 [1],49 nM
CCOC(=O)C1=CCCCC1S(=O)(=O)Nc1ccc(Cl)cc1F (stereo unspecified),IC50,RAW264.7 [2],230 nM
same,IC50,RAW264.7 [1],160 nM
same,IC50,RAW264.7 [3],170 nM
CCOC(=O)C1=CCCCC1S(=O)(=O)Nc1ccccc1C(=O)OC (stereo unspecified),IC50,RAW264.7 [1],1100 nM
O=C1C2=C(CCCC2)S(=O)(=O)N1c1ccc(F)cc1,IC50,RAW264.7 [1],4100 nM
CCOC(=O)C1=CCCCC1S(=O)(=O)Nc1ccc(C)cc1Cl (stereo unspecified),IC50,RAW264.7 [1],41 nM
CCOC(=O)C1=CCCC1S(=O)(=O)Nc1ccc(F)cc1Cl (stereo unspecified),IC50,RAW264.7 [1],110 nM
CCOC(=O)C1=CCCCC1S(=O)(=O)Nc1ccccc1F (stereo unspecified),IC50,RAW264.7 [1],75 nM
CCCCOC(=O)C1=CCCCC1S(=O)(=O)Nc1ccc(F)cc1F (stereo unspecified),IC50,RAW264.7 [1],140 nM
CCOC(=O)C1=CCCCC1S(=O)(=O)Nc1ccccc1 (stereo unspecified),IC50,RAW264.7 [1],260 nM
CCOC(=O)C1=CCCCC1S(=O)(=O)Nc1ccc(F)cc1F (stereo unspecified),IC50,RAW264.7 [1],16 nM
CCOC(=O)C1=CCCCC1S(=O)(=O)Nc1ccccc1CC (stereo unspecified),IC50,RAW264.7 [1],130 nM
CCCOC(=O)C1=CCCCC1S(=O)(=O)Nc1ccc(F)cc1F (stereo unspecified),IC50,RAW264.7 [1],29 nM
CCOC(=O)C1=CCCC[C@H]1S(=O)(=O)Nc1ccc(F)cc1Cl [RESATORVID],IC50,RAW264.7 [2],1.9 nM
same,Activity,Mus musculus [4],Active
same,IC50,RAW264.7 [1],1.8 nM
same,Activity,Mus musculus [5],Active
same,IC50,RAW264.7 [3],1.3 nM
same,Activity,Mus musculus [6],Active
same,Activity,Mus musculus [7],Active
same,ED50,Mus musculus [8],0.3 mg/kg
same,Activity,Mus musculus [9],Active
O=C(OCCO)C1=CCCCC1S(=O)(=O)Nc1ccc(F)cc1F (stereo unspecified),IC50,RAW264.7 [1],330 nM
CCOC(=O)C1=CCCCC1S(=O)(=O)Nc1ccc(C#N)cc1Cl (stereo unspecified),IC50,RAW264.7 [1],1600 nM
CCOC(=O)C1=CCCCC1S(=O)(=O)Nc1cccc(F)c1F (stereo unspecified),IC50,RAW264.7 [1],140 nM
CC(C)OC(=O)C1=CCCCC1S(=O)(=O)Nc1ccc(F)cc1F (stereo unspecified),IC50,RAW264.7 [1],110 nM
CCOC(=O)C1=CCCCC1S(=O)(=O)Nc1cc(F)c(F)cc1F (stereo unspecified),IC50,RAW264.7 [1],30 nM
CCOC(=O)C1=CCCCC1S(=O)(=O)Nc1c(F)cccc1F (stereo unspecified),IC50,RAW264.7 [1],160 nM
CCOC(=O)C1=CCCCC1S(=O)(=O)Nc1cccc(Cl)c1 (stereo unspecified),IC50,RAW264.7 [1],66 nM
CCOC(=O)C1=CCCCC1S(=O)(=O)Nc1cccc(F)c1 (stereo unspecified),IC50,RAW264.7 [1],150 nM
CCOC(=O)C1=CCCCC1S(=O)(=O)Nc1ccccc1Cl (stereo unspecified),IC50,RAW264.7 [1],12 nM
CCOC(=O)C1=CCCC[C@@H]1S(=O)(=O)Nc1ccc(F)cc1Cl,IC50,RAW264.7 [2],740 nM
same,IC50,RAW264.7 [1],640 nM
same,IC50,RAW264.7 [3],480 nM
CCOC(=O)C1=CCCCCC1S(=O)(=O)Nc1ccc(F)cc1Cl (stereo unspecified),IC50,RAW264.7 [1],240 nM
CCOC(=O)C1=C(S(=O)(=O)Nc2ccc(Cl)cc2F)CCCC1,IC50,RAW264.7 [1],1700 nM
CCOC(=O)C1=CCCCC1S(=O)(=O)Nc1ccc(F)cc1Cl (stereo unspecified),IC50,RAW264.7 [2],3.4 nM
same,IC50,RAW264.7 [1],3.2 nM
same,IC50,RAW264.7 [3],2.5 nM
